The list is not random: actives were taken first. Their share in the collection is about 1.5%.
MT1-MMP act inh – MT1-MMP (human) activation inhibition; GFP/RFP ratio change, % at 20 µM; 0.061% of 360,000 active; HT1080 RFP-PRO-GFP cells, GFP/RFP ratio fluorescence, overnight; percent of plate control window, DMSO zero; P50281;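 active means GFP/RFP ratio change of at least 30% with cell ATP level not reduced by more than half and red fluorescence within 50% of control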
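Read-out: GFP/RFP fluorescence ratio; Test system: RFP-PRO-GFP reporter HT1080 cells; Compound dosing: single-point 20 µM compound, 1% DMSO; Times: overnight compound exposure at 37 °C.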
UCH37 DUB inh – blocks the human deubiquitinase UCH37; Q9Y5K5; purified proteasome/UCH37, Ub-AMC cleavage fluorescence; inhibition, % (no concentration beside the values); 0.33% of 330,000 active; AID 588478;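 active means mean inhibition over replicate wells above about 20%, limit read from the data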
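assay system = human UCH37 enzyme supplied as purified proteasome complex | amount = proteasome at 0.15 nM in the dispensed enzyme solution | schedule = 30 min compound-proteasome preincubation then 25 min substrate reaction, room temperature | measured by = fluorescence, ex 355 nm, em 460 nm | benchmarks = no-proteasome wells (full inhibition) and compound-free wells (no inhibition)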
DAGLB inh – blocks human DAGLB lipase activity; Q8NCG7; HEK293T DAGLB membrane lysate, EnzChek fluorogenic substrate; inhibition, % at 5.17 µM; 0.059% of 340,000 active; AID 504411; in the data active means inhibition above about 34%
CendR NRP1 mod – NRP-1/CendR interaction modulation. O14786. 0.85% of 360,000 active. AID 602438. FAM-RPARPAR peptide binding to NRP-1, fluorescence polarization. inhibition, % at 25 µM;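 active means inhibition or corrected inhibition above about 18%, plus a signal ratio from 0.5 to 1.5, limit read from the data, passing the limit was not always enough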
Fh CTSL1 inh – blocks F. hepatica cathepsin L1 in PFM18AAP counter-screen. inhibition, % at 5.96 µM. 0.49% of 300,000 active. AID 1906. recombinant F. hepatica cathepsin L1, Z-Leu-Arg-MCA fluorescence;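 active means inhibition above the mean of all tested compounds plus 3 SD, set per screening campaign, cut at about 17% in these data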
UCH37 confirm – UCH37 Ub-AMC cleavage inhibition, confirmed. shares compounds with UCH37 DUB inh. Proteasome-bound UCH37, Ub-AMC cleavage fluorescence. inhibition, % at 20 µM. 27% of 480 active;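 active means average inhibition over replicates above about 50%, so the earlier screening hit is confirmed, limit read from the data; inactive means the rest, counted as false positives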;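 further: based on cleavage rate fitted by regression over a 30 min kinetic read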
A number is an active result; - = inactive; . = not tested or not shown.

SMILES | MT1-MMP act inh | UCH37 DUB inh | DAGLB inh | CendR NRP1 mod | Fh CTSL1 inh | UCH37 confirm
CCN(CC)c1ccc(C=Nn2nnnc2N)c(O)c1 | . | - | . | . | . | .
c1ccc(CCCCN2C(Nc3ccccc3)=NC[C@@H]2Cc2ccccc2)cc1 | - | - | - | - | - | .
CN=c1scc(-c2cccs2)n1N=Cc1ccccc1O | . | - | . | . | . | .
CN1CCC[C@@H]1CCNC(=O)c1cccc2c1C(=O)c1ccc(N3CCCC3)cc1S2(=O)=O | - | 52 | - | - | . | -
Cc1[nH][nH]c(=O)c1C(c1c(C)[nH][nH]c1=O)c1cn(C)c2ccccc12 | - | 90 | - | 20 | . | 57
CN(C[C@H](c1ccccc1)N(C[C@H](Cc1ccccc1)N(CCc1ccccc1)N=O)N=O)N=O | - | 37 | - | - | - | -
COCCCNC(=S)NNC(=O)c1ccc2c(c1)OCO2 | - | 37 | - | - | - | -
Cc1ccc(C)c(N2CCN(C(=O)c3ccc(Cn4c(=O)[nH]c5ccccc5c4=O)cc3)CC2)c1 | - | - | - | - | - | .
C#CCOCCOCCOCCNc1nc(N2CCN(C(=O)[C@H](CCCCN)n3cc(CN)nn3)CC2)nc(N2CCN(C(=O)[C@H](CCCCN)n3cc([C@@H](N)[C@H](C)CC)nn3)CC2)n1 | - | 36 | - | - | . | -
Cn1nc(-c2ccccn2)nc2c(=O)n(C)c(=O)nc1-2 | - | 97 | - | 28 | 114 | 100
CCOC(=O)c1c(N2C(=O)CC(Sc3ccccc3C(=O)O)C2=O)sc(C)c1C (stereo not drawn) | - | - | - | - | - | .
NS(=O)(=O)c1ccc(N=Nc2ccc(=O)[nH]c2O)cc1 | - | 32 | - | - | - | -
Cc1ccccc1-n1c(=O)cc(N2CCc3ccccc3C2)[nH]c1=O | - | 27 | - | - | - | -
CCN1CCc2c(sc(N)c2C#N)C1 | - | - | - | - | - | .
Cc1occc1C(=O)NN=Cc1ccc[nH]1 | . | - | . | . | . | .
O=C(O)C/C(=C\c1ccc(N2CCOCC2)c([N+](=O)[O-])c1)c1nc2ccccc2s1 | - | - | - | - | - | .
COc1ccc(-n2nc(C(=O)NCC(=O)NCCC3=CCCCC3)c3ccccc3c2=O)cc1OC | - | 36 | - | - | - | 54
O=C(NN=C/C(Cl)=C/c1ccc([N+](=O)[O-])cc1)C(=O)Nc1ccccc1C(=O)O | . | - | . | . | . | .
COc1cc2c(cc1OC)-c1cc3ccc(OC)c(OC)c3c[n+]1CC2 | - | - | - | - | - | .
N#Cc1cn(-c2ccccc2)nc1C(=O)c1ccccc1 | - | 37 | - | - | - | -
O=C(NN=c1c(=O)c2ccccc2c1=O)c1ccccc1 | - | 79 | - | - | 61 | 77
CC(=O)Nc1ccc(C(=O)NNC(=O)c2csc(N3CCOCC3)n2)cc1 | - | . | - | - | . | .
COc1ccc(C=NNC(=O)c2c(C)nnn2-c2nonc2N)cc1OC | . | - | . | . | . | .
Oc1ccc2ccccc2c1C=Nc1nc2c(s1)CCCC2 | . | 42 | . | . | . | -
CCn1c(NC(=O)c2ccccc2)nc2ccccc21 | - | - | . | - | - | .
SMILES | MT1-MMP act inh | UCH37 DUB inh | DAGLB inh | CendR NRP1 mod | Fh CTSL1 inh | UCH37 confirm
Cc1nc(C#N)c(NN=Cc2cccc(Cl)c2)o1 | . | - | . | . | . | .
COc1ccc(NC(=O)c2cncc(Br)c2)c(S(=O)(=O)N2CCOCC2)c1 | - | 35 | - | - | - | -
COc1ccc(OC)c(S(=O)(=O)N(C)CC(=O)N2CCN(c3ccc(F)cc3)CC2)c1 | - | - | - | - | - | .
COc1ccccc1NC(=O)COc1ccccc1C(=O)c1cnn(-c2ccccc2)c1 | - | 37 | - | - | - | -
O=C(O)CN1C(=O)/C(=C\c2cccc(OCc3ccc(Cl)cc3)c2)SC1=S | - | 28 | - | - | - | 82
COC(=O)C1=C(C)N(CCCC(=O)O)C(=O)NC1c1ccc(Br)cc1 (stereo not drawn) | - | - | - | - | - | .
Cc1cccc(NC2=C(NC(=O)c3ccccc3)C(=O)c3ccccc3C2=O)c1 | - | 52 | - | - | - | -
Cc1cc(C(=O)C[N+]2(C)CCOCC2)c(C)n1-c1ccc(Br)cc1 | - | 45 | - | - | - | -
